Laboratory results taken from publication PMC8203602 (Clinical Pharmacology : Advances and Applications, 2021).
Marks after values point to notes of the source that are not given here.

Legend:
IL-6 [1] = assay: Human whole blood stimulated with IL-1β, IL-6 inhibition; format: cell-based; details: data not shown
[2] = test system: rat streptococcal cell wall arthritis model; details: cited from earlier work
[3] = test system: p-HSP27 (phosphorylated heat shock protein 27); assay: Ex vivo lipopolysaccharide-stimulated whole blood PD assay, p-HSP27; format: cell-based, human; details: inhibitory Emax model, all SAD/MAD cohorts
In short: (§1)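 Healthy adults were dosed orally, fasted. 10 mL blood was drawn: SAD pre-dose, 1, 12 and 24 h; MAD days 1 and 7 pre-dose, 4 and 12 h. Each analyte was read unstimulated, after ex vivo LPS, and after LPS plus 10 μM added test compound. Values were scaled to % day 1 pre-dose (LPS as maximum signal, spiked LPS as maximum inhibition). Plasma levels vs % inhibition were fit by inhibitory Emax (E0, Imax, IC50).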

IL-6 [4] = assay: Ex vivo lipopolysaccharide-stimulated whole blood PD assay, IL-6; format: cell-based, human
In short: as §1

[5] = Safety and tolerability assessments; format: in vivo, human; details: for Deaths / Discontinuations due to TEAEs / Number of TEAEs / Patients reporting TEAEs / Serious TEAEs: ATI-450 n=24
IL-1β = assay: Ex vivo lipopolysaccharide-stimulated whole blood PD assay, IL-1β; format: cell-based, human
In short: as §1

[6] = Plasma pharmacokinetics, single ascending dose cohorts; format: in vivo, human; details: for Tmax / half-life / AUC(0-inf) / AUC(0-t) / Cmax / Vd/F: human, plasma, oral; for CL/F: fasted, mean ± SD
murine model of NOMID = details: cited from earlier work
neutrophils = assay: Clinical laboratory neutrophil counts; format: in vivo, human; details: 50 mg BID group
TNF-α = assay: Ex vivo lipopolysaccharide-stimulated whole blood PD assay, TNF-α; format: cell-based, human
In short: as §1

[7] = Plasma pharmacokinetics, multiple ascending dose cohorts; format: in vivo, human; details: for Tmax at 7 day: median (range)
[8] = inhibitory Emax model, all SAD/MAD cohorts
[9] = SAD and MAD cohorts, ATI-450 n=48
[10] = maximum observed (up to), versus baseline

Cc1cnc(-c2ccnc(C(C)(C)O)n2)cc1-n1c(C)cc(OCc2ncc(F)cc2F)c(Cl)c1=O [ATI-450]
Potency for inhibiting IL-6 (IL-6 [1]): comparable to that for TNF-α and IL-8 | Effect in arthritis model [2]: joint protective effects and preserved bone mineral density | Imax (maximum percent inhibition) [3]: greater than 96% | inhibition at 50 mg (IL-6 [4]; Homo sapiens, 168 h, read-out: IL-6 inhibition): > 50% | Imax (maximum percent inhibition) (IL-6 [4]; [8]): greater than 96% | Deaths ([5]; MAD cohort): 0 | Discontinuations due to TEAEs ([5]; MAD cohort): 0 | Number of TEAEs ([5]; MAD cohort): 24 | Patients reporting TEAEs ([5]; MAD cohort): 12 (50.0) n (%) | Serious TEAEs ([5]; MAD cohort): 0 | Subjects with TEAEs considered related to study drug ([5]; SAD 10 mg cohort): 0 subjects | Subjects with TEAEs considered related to study drug ([5]; SAD 30 mg cohort (nausea, headache, dizziness)): 2 [33%] subjects | Subjects with TEAEs considered related to study drug ([5]; SAD 50 mg cohort (headache)): 1 [17%] subjects | Subjects with TEAEs considered related to study drug ([5]; SAD 100 mg cohort (dizziness)): 1 subjects | Findings in vital signs, electrocardiograms, or clinical laboratory values ([5]; SAD and MAD cohorts): No clinically significant findings | TEAE: Abdominal pain [5, 9]: 2 (4.2) n (%) | TEAE: Constipation [5, 9]: 3 (6.3) n (%) | TEAE: Dizziness [5, 9]: 6 (12.5) n (%) | TEAE: Headache [5, 9]: 10 (20.8) n (%) | TEAE: Nausea [5, 9]: 2 (4.2) n (%) | TEAE: Upper respiratory tract infection [5, 9]: 3 (6.3) n (%) | TEAE: Vomiting [5, 9]: 0 n (%) | Deaths ([5]; SAD cohort): 0 | Discontinuations due to TEAEs ([5]; SAD cohort): 0 | Number of TEAEs ([5]; SAD cohort): 15 | Patients reporting TEAEs ([5]; SAD cohort): 7 (29.2) n (%) | Serious TEAEs ([5]; SAD cohort): 0 | Imax (maximum percent inhibition) (IL-1β; [8]): 74% | Inhibition of IL-1β versus baseline (IL-1β; [10]): ≤ 83.0% | Tmax [6]: 2 to 4 h | half-life [6]: 510 to 672 min | AUC(0-inf) ([6]; 10 mg): 285 ± 78.4 ng·h/mL | AUC(0-t) ([6]; 10 mg): 276 ± 77.8 ng·h/mL | Cmax ([6]; 10 mg): 39.4 ± 10.4 ng/mL | Tmax ([6]; 10 mg): 2 h | Vd/F ([6]; 10 mg): 430 ± 124 L | half-life ([6]; 10 mg): 510 ± 192 min | AUC(0-inf) ([6]; 30 mg): 1100 ± 247 ng·h/mL | AUC(0-t) ([6]; 30 mg): 1070 ± 244 ng·h/mL | Cmax ([6]; 30 mg): 122 ± 33.4 ng/mL | Tmax ([6]; 30 mg): 4 h | Vd/F ([6]; 30 mg): 451 ± 202 L | half-life ([6]; 30 mg): 642 ± 198 min | AUC(0-inf) ([6]; 50 mg): 1460 ± 270 ng·h/mL | AUC(0-t) ([6]; 50 mg): 1430 ± 254 ng·h/mL | Cmax ([6]; 50 mg): 161 ± 20.4 ng/mL | Tmax ([6]; 50 mg): 3 h | Vd/F ([6]; 50 mg): 445 ± 94.7 L | half-life ([6]; 50 mg): 546 ± 144 min | AUC(0-inf) ([6]; 100 mg): 3650 ± 523 ng·h/mL | AUC(0-t) ([6]; 100 mg): 3490 ± 476 ng·h/mL | Cmax ([6]; 100 mg): 426 ± 111 ng/mL | Tmax ([6]; 100 mg): 2 h | Vd/F ([6]; 100 mg): 440 ± 190 L | half-life ([6]; 100 mg): 672 ± 348 min | CL/F ([6]; single dose 10 mg): 37.0 ± 8.8 L/h | CL/F ([6]; single dose 30 mg, one subject excluded): 28.4 ± 7.1^a L/h | CL/F ([6]; single dose 50 mg): 35.1 ± 6.3 L/h | CL/F ([6]; single dose 100 mg): 27.9 ± 4.3 L/h | Increase in AUC0-inf across dose range ([6]; single doses, 10 to 100 mg): ~12.8 fold | Increase in AUC0-t across dose range ([6]; single doses, 10 to 100 mg): ~12.6 fold | Increase in Cmax across dose range ([6]; single doses, 10 to 100 mg): approximately 10.8 fold | Effect on bone marrow levels of IL-1β (murine model of NOMID; NOMID mice, relative to placebo): reduction in bone marrow levels of IL-1β | Effect on disease (murine model of NOMID; transgenic NOMID mice): dramatic attenuation of disease | Neutrophil count (neutrophils; day 7 (baseline 3318.4 cells/μL)): 2514.4 cells/μL | Mean reduction in neutrophils (neutrophils; day 7 versus baseline): 24% | Imax (maximum percent inhibition) (TNF-α; [8]): greater than 96% | Inhibition of TNF-α versus baseline (TNF-α; [10]): up to 92.7% | CLss/F ([7]; 10 mg BID, day 7, mean ± SD): 37.4 ± 10.9 L/h | Cmin ([7]; 10 mg BID, day 7, mean ± SD): 8.1 ± 3.1 ng/mL | Rac, AUCtau (accumulation ratio for AUCtau) ([7]; 10 mg BID, day 7, mean ± SD): 1.4 ± 0.3 | Rac, Cmax (accumulation ratio for Cmax) ([7]; 10 mg BID, day 7, mean ± SD): 1.6 ± 0.6 | CLss/F ([7]; 30 mg BID, day 7, mean ± SD): 33.9 ± 5.9 L/h | Cmin ([7]; 30 mg BID, day 7, mean ± SD): 28.8 ± 10.7 ng/mL | Rac, AUCtau (accumulation ratio for AUCtau) ([7]; 30 mg BID, day 7, mean ± SD): 1.4 ± 0.3 | Rac, Cmax (accumulation ratio for Cmax) ([7]; 30 mg BID, day 7, mean ± SD): 1.2 ± 0.3 | CLss/F ([7]; 50 mg BID, day 7, mean ± SD): 37.3 ± 11.7 L/h | Cmin ([7]; 50 mg BID, day 7, mean ± SD): 58.7 ± 32.8 ng/mL | Rac, AUCtau (accumulation ratio for AUCtau) ([7]; 50 mg BID, day 7, mean ± SD): 1.3 ± 0.4 | Rac, Cmax (accumulation ratio for Cmax) ([7]; 50 mg BID, day 7, mean ± SD): 1.3 ± 0.5 | Increase in AUCtau over dose range ([7]; 10 to 50 mg BID, day 1): 5.9 fold | Increase in Cmax over dose range ([7]; 10 to 50 mg BID, day 1): 5.4 fold | Increase in AUCtau over dose range ([7]; 10 to 50 mg BID, day 7): 5.2 fold | Increase in Cmax over dose range ([7]; 10 to 50 mg BID, day 7): 4.2 fold | Day of administration by which steady state appeared to be reached ([7]; all BID dose levels, based on mean Ctrough days 2 through 6): ≤ 2 days | AUC ([7]; human, plasma, oral, 10 mg): 288 ± 81.5 ng·h/mL | AUC(0-t) ([7]; human, plasma, oral, 10 mg): 365 ± 111 ng·h/mL | Cmax at 7 day ([7]; human, plasma, oral, 10 mg): 51.8 ± 15.8 ng/mL | Vd/F ([7]; human, plasma, oral, 10 mg): 517 ± 203 L | concentration at 7 day ([7]; human, plasma, oral, 10 mg): 24 ± 6.8 ng/mL | half-life ([7]; human, plasma, oral, 10 mg, t1/2, 10 mg BID, day 7, mean ± SD): 576 ± 126 min | Tmax at 7 day ([7]; human, plasma, oral, 10 mg, 10 mg BID, day 7): 2 h | AUC ([7]; human, plasma, oral, 30 mg): 909 ± 163 ng·h/mL | AUC(0-t) ([7]; human, plasma, oral, 30 mg): 1200 ± 309 ng·h/mL | Cmax at 7 day ([7]; human, plasma, oral, 30 mg): 146 ± 33.6 ng/mL | Vd/F ([7]; human, plasma, oral, 30 mg): 483 ± 85.1 L | concentration at 7 day ([7]; human, plasma, oral, 30 mg): 75.6 ± 13.4 ng/mL | half-life ([7]; human, plasma, oral, 30 mg, t1/2, 30 mg BID, day 7, mean ± SD): 618 ± 192 min | Tmax at 7 day ([7]; human, plasma, oral, 30 mg, 30 mg BID, day 7): 2 h | AUC ([7]; human, plasma, oral, 50 mg): 1510 ± 660 ng·h/mL | AUC(0-t) ([7]; human, plasma, oral, 50 mg): 2260 ± 1070 ng·h/mL | Cmax at 7 day ([7]; human, plasma, oral, 50 mg): 219 ± 77.8 ng/mL | Vd/F ([7]; human, plasma, oral, 50 mg): 586 ± 163 L | concentration at 7 day ([7]; human, plasma, oral, 50 mg): 126 ± 55 ng/mL | half-life ([7]; human, plasma, oral, 50 mg, t1/2, 50 mg BID, day 7, mean ± SD): 696 ± 222 min | Tmax at 7 day ([7]; human, plasma, oral, 50 mg, 50 mg BID, day 7): 3 h | half-life ([7]; human, plasma, oral, Mean t1/2 across all SAD and MAD cohorts, all SAD and MAD cohorts): 540 to 720 min | half-life ([7]; human, plasma, oral, Mean terminal t1/2 across doses, 10 to 50 mg BID, day 7): 540 to 720 min | Tmax ([7]; human, plasma, oral, Median tmax across all SAD and MAD cohorts, all SAD and MAD cohorts): 2 to 4 h
